Test results as given in ChEMBL document CHEMBL5303300, “EUbOPEN Chemogenomics Library - Multiplex” (2023).
Values joined by “and” are separate entries in the source; they are usually repeats but may differ in a detail not shown here. Equal entries are not always repeated.

Tested on: HEK-293T
Test: Multiplex assay against HEK293T
Type: toxicity, cell-based
Conditions: human, number of replicates 2
Procedure, shortened: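 Live cells carried four stains from seeding: Hoechst33342, BioTracker Green Microtubule Cytoskeleton Dye, MitoTracker Red and Annexin V Alexa Fluor 680. They were imaged on a CQ1 microscope at 37°C and 5% CO2 after compound addition. Using CellPathfinder machine-learning gating, cells were split into Hoechst high-intensity objects or normal cells, normal cells into healthy, pyknosed or fragmented nuclei, and pyknosed cells into mitotic or apoptotic; tubulin, mitochondrial-mass and membrane-permeability phenotypes are per cents of healthy-nucleus cells.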

[1] = 12 h, 1 µM, compound concentration 1 uM
[2] = 12 h, 10 µM, compound concentration 10 uM
[3] = 24 h, 1 µM, compound concentration 1 uM
[4] = 24 h, 10 µM, compound concentration 10 uM
[5] = 48 h, 1 µM, compound concentration 1 uM
[6] = 48 h, 10 µM, compound concentration 10 uM

## Cc1ccc(C(=O)Nc2cc(N3CCN(C)CC3)cc(C(F)(F)F)c2)cc1-n1cc(-c2cnn(C)c2C)nn1.Cl
[1]
  Population Apoptotic (%): 57% and 65%
  Population Fragmented Nuclei (%): 4% and 5%
  Population Healthy Nuclei (%): 73% and 76%
  Population Hoechst High Intensity Objects (%): 11% and 9%
  Population Membrane Permeable-Phenotype (%): 5% and 4%
  Population Mitochondria Different-Phenotype (%): 26% and 20%
  Population Mitotic Cells (%): 42% and 35%
  Population Normal (%): 88% and 90%
  Population Pyknosed Nuclei (%): 22% and 17%
  Population Tubulin-Different-Phenotype (%): 74% and 71%
  Total Cell Count: 510 and 505
[2]
  Population Apoptotic (%): 61% and 68%
  Population Fragmented Nuclei (%): 2% and 3%
  Population Healthy Nuclei (%): 81% and 82%
  Population Hoechst High Intensity Objects (%): 4% and 5%
  Population Membrane Permeable-Phenotype (%): 8% and 12%
  Population Mitochondria Different-Phenotype (%): 25% and 17%
  Population Mitotic Cells (%): 38% and 31%
  Population Normal (%): 95% and 94%
  Population Pyknosed Nuclei (%): 16% and 14%
  Population Tubulin-Different-Phenotype (%): 88% and 86%
  Total Cell Count: 680 and 697
[3]
  Population Apoptotic (%): 70% and 51%
  Population Fragmented Nuclei (%): 8% and 10%
  Population Healthy Nuclei (%): 77% and 76%
  Population Hoechst High Intensity Objects (%): 10%
  Population Membrane Permeable-Phenotype (%): 3% and 2%
  Population Mitochondria Different-Phenotype (%): 16% and 9%
  Population Mitotic Cells (%): 29% and 48%
  Population Normal (%): 89%
  Population Pyknosed Nuclei (%): 14% and 12%
  Population Tubulin-Different-Phenotype (%): 57% and 53%
  Total Cell Count: 759 and 691
[4]
  Population Apoptotic (%): 56% and 59%
  Population Fragmented Nuclei (%): 2% and 4%
  Population Healthy Nuclei (%): 83%
  Population Hoechst High Intensity Objects (%): 6% and 9%
  Population Membrane Permeable-Phenotype (%): 8% and 11%
  Population Mitochondria Different-Phenotype (%): 25% and 22%
  Population Mitotic Cells (%): 43% and 40%
  Population Normal (%): 93% and 90%
  Population Pyknosed Nuclei (%): 13% and 12%
  Population Tubulin-Different-Phenotype (%): 88% and 85%
  Total Cell Count: 748 and 730
[5]
  Population Apoptotic (%): 35% and 32%
  Population Fragmented Nuclei (%): 13% and 11%
  Population Healthy Nuclei (%): 81% and 84%
  Population Hoechst High Intensity Objects (%): 10%
  Population Membrane Permeable-Phenotype (%): 9% and 6%
  Population Mitochondria Different-Phenotype (%): 1%
  Population Mitotic Cells (%): 64% and 67%
  Population Normal (%): 89%
  Population Pyknosed Nuclei (%): 5% and 4%
  Population Tubulin-Different-Phenotype (%): 23% and 35%
  Total Cell Count: 1722 and 1279
[6]
  Population Apoptotic (%): 37% and 52%
  Population Fragmented Nuclei (%): 8%
  Population Healthy Nuclei (%): 83% and 86%
  Population Hoechst High Intensity Objects (%): 5% and 8%
  Population Membrane Permeable-Phenotype (%): 15% and 14%
  Population Mitochondria Different-Phenotype (%): 8%
  Population Mitotic Cells (%): 62% and 47%
  Population Normal (%): 94% and 91%
  Population Pyknosed Nuclei (%): 7% and 5%
  Population Tubulin-Different-Phenotype (%): 79%
  Total Cell Count: 1207 and 1093
